Test results published in ChEMBL document CHEMBL3588757, “Structure-based design, synthesis and biological testing of piperazine-linked bis-epipodophyllotoxin etoposide analogs” (Bioorg Med Chem, 2015).
Activity calls are given as the source filed them. No cut-off for these calls is given here.

Experiments:
[1] = target: DNA topoisomerase 2-alpha (Homo sapiens) (UniProt P11388); experiment: Inhibition of full-length human recombinant topoisomerase 2-alpha mediated relaxation and cleavage of supercoiled pBR322 plasmid DNA to linear DNA by ethidium bromide staining based gel electrophoresis assay
Procedure, shortened: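 Recombinant full-length human topoisomerase IIα with supercoiled pBR322 DNA at 37 °C. Components mixed on ice before drug addition. Complexes trapped with SDS; products run on ethidium bromide gels. Linear DNA identified against a HindIII-linearized marker; repeated on three days.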

[2] = tested on: K562; experiment: Induction of DNA double strand breaks in human K562 cells assessed as increase in gamma-H2AX level at 25 uM after 4 hrs by chemiluminescence analysis; format: functional, cell-based
Procedure, shortened: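 K562 cells (3.4 × 10^5/mL) exposed 4 h at 37 °C to 25 µM drug or DMSO. Lysed in Tris pH 6.7/SDS buffer; 50 µg protein on 14% SDS-PAGE, PVDF blot. Rabbit anti-γH2AX (1:1000, overnight), GAPDH loading control, HRP secondary. Chemiluminescence imaged by CCD.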

[3] = tested on: K562; experiment: Relative resistance, ratio of IC50 for etoposide-resistant human K/VP.5 cells to IC50 for human K562 cells; format: functional
[4] = tested on: K562; experiment: Cytotoxicity against human K562 cells assessed as cell growth inhibition after 72 hrs by MTS assay; format: functional, cell-based; settings: K562, 72 h
[5] = Cytotoxicity against etoposide-resistant human K/VP.5 cells assessed as cell growth inhibition after 72 hrs by MTS assay; format: functional, cell-based; settings: K/VP.5, 72 h
Procedure, shortened: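 K/VP.5 cells are a K562-derived subline, 26-fold etoposide-resistant, with decreased topoisomerase IIα mRNA and protein. Cells were grown in suspension in αMEM with 10% fetal calf serum. Drugs were given from DMSO stocks, with final DMSO typically 0.4% or less. Read-out was MTS absorbance after 72 h. Typically nine concentrations were run in duplicate on two days. IC50 came from a four-parameter logistic fit.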

[6] = target: DNA topoisomerase 2-alpha (Homo sapiens) (UniProt P11388); experiment: Inhibition of full-length human recombinant topoisomerase 2-alpha-mediated decatenation activity of kDNA at >10 uM by ethidium bromide based gel-assay
[7] = tested on: K562; experiment: Induction of apoptosis in human K562 cells assessed as increase in caspase 3/7 activity at 1 uM by luminescence analysis; format: functional, cell-based; settings: TDE = time-dependent effect
Procedure, shortened: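 K562 cells at 2 × 10^5 cells/mL treated with vehicle or 1 µM compound for 24 or 48 h. Lysates assayed with a luminogenic DEVD-aminoluciferin caspase-3/7 substrate and read by luminescence. Four wells (eight for control); unpaired t-test vs control; repeated on two days.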

[8] = tested on: CHO; experiment: Induction of apoptosis in CHO cells assessed as increase in sub-G0/G1 cell population at 1 uM after 49 hrs by propidium iodide staining based flow cytometry; format: functional; settings: Cricetulus griseus
Procedure, shortened: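 CHO cells grown to confluence in α-MEM/10% FCS, serum-starved 48 h (0% FCS), then seeded at 2 × 10^5 cells/mL and repleted with 10% FCS. Continuously treated from repletion with 1 µM compound (10 µM etoposide, DMSO control) for various times. Propidium iodide DNA staining, flow cytometric phase distribution including sub-G0/G1.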

[9] = tested on: CHO; experiment: Induction of cell cycle arrest in CHO cells assessed as accumulation at G2/M phase at 1 uM by propidium iodide staining based flow cytometry; format: functional; settings: Cricetulus griseus
[10] = target: DNA topoisomerase 2-alpha (Homo sapiens) (UniProt P11388); experiment: Inhibition of full-length human recombinant topoisomerase 2-alpha assessed as conversion of […] DNA at 100 uM by ethidium bromide based gel-assay
[11] = tested on: K562; experiment: Induction of apoptosis in human K562 cells assessed as decrease in proportion of viable cells at 1 uM after 24 to 48 hrs by annexin V-FITC/propidium iodide staining based two-color fluorescence flow cytometry; format: functional, cell-based
Procedure, shortened: (§1)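 K562 cells (1 × 10^6/mL), untreated or given 1 µM compound (10 µM etoposide control) at 37 °C for 24 h or 48 h. Annexin V-FITC plus propidium iodide two-colour flow cytometry. Cells are scored as viable, apoptotic-only (annexin+/PI−), apoptotic/necrotic (annexin+/PI+) or necrotic.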

[12] = tested on: K562; experiment: Induction of apoptosis in human K562 cells assessed as increase in proportion of apoptotic and apoptotic/necrotic cells at 1 uM after 24 to 48 hrs by annexin V-FITC/propidium iodide staining based two-color fluorescence flow cytometry; format: functional, cell-based; procedure, shortened: as §1
[13] = tested on: CHO; experiment: Induction of apoptosis in CHO cells assessed as increase in sub-G0/G1 cell population at 10 uM after 49 hrs by propidium iodide staining based flow cytometry (Rvb <2%); format: functional, Cricetulus griseus
[14] = tested on: K562; experiment: Induction of apoptosis in human K562 cells assessed as increase in proportion of apoptotic and apoptotic/necrotic cells at 10 uM after 24 to 48 hrs by annexin V-FITC/propidium iodide staining based two-color fluorescence flow cytometry; format: functional, cell-based
[15] = tested on: CHO; experiment: Induction of cell cycle arrest in CHO cells assessed as accumulation at G2/M phase at 10 uM after 21 hrs by propidium iodide staining based flow cytometry; format: functional; settings: Cricetulus griseus
[16] = tested on: K562; experiment: Induction of apoptosis in human K562 cells assessed as decrease in proportion of viable cells at 10 uM after 24 to 48 hrs by annexin V-FITC/propidium iodide staining based two-color fluorescence flow cytometry; format: functional, cell-based
[17] = target: DNA topoisomerase 2-alpha (Homo sapiens) (UniProt P11388); experiment: Inhibition of full-length human recombinant topoisomerase 2-alpha-mediated decatenation activity of kDNA by ethidium bromide based gel-assay

Sequence of DNA topoisomerase 2-alpha (Homo sapiens) (P11388 whole entry): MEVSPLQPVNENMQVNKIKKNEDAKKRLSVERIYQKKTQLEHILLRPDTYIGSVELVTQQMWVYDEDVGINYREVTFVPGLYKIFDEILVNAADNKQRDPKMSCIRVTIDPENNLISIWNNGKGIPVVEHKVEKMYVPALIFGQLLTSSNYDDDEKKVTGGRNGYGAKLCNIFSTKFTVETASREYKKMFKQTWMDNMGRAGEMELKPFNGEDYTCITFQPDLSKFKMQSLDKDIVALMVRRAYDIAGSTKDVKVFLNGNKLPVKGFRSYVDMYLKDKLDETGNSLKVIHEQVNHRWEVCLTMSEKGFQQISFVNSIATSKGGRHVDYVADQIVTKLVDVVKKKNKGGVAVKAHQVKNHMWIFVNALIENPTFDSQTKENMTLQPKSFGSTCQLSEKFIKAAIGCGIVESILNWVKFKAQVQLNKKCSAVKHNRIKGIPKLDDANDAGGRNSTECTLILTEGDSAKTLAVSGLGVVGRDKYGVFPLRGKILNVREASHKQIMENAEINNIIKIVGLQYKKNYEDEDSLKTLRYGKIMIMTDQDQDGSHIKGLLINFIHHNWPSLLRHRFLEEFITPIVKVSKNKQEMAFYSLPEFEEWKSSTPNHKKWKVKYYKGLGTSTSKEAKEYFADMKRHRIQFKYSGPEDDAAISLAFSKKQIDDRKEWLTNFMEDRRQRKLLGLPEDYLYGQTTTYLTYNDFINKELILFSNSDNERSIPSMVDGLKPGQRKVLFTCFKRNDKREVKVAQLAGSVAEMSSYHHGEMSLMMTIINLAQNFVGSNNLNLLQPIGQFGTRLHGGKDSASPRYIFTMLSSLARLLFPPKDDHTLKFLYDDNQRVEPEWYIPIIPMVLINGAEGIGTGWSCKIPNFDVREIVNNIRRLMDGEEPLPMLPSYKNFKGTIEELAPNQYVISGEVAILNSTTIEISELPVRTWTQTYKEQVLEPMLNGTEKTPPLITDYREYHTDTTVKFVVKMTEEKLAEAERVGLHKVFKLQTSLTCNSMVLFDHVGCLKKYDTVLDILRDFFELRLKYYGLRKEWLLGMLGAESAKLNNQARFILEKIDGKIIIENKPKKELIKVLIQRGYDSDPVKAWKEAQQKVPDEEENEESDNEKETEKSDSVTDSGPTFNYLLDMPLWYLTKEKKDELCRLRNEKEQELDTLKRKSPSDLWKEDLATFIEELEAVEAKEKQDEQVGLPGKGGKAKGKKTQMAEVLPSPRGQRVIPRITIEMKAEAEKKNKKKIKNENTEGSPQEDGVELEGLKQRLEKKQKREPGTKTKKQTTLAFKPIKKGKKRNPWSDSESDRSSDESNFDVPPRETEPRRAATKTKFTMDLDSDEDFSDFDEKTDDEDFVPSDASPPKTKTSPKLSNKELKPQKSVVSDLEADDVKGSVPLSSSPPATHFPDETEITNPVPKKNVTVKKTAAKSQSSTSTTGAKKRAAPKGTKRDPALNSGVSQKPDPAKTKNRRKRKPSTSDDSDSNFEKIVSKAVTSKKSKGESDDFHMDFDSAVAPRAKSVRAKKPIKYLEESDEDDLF

SMILES | Effect on topoisomerase 2-alpha DNA cleavage (qualitative) [1] | Activity [2] | Ratio IC50 [3] | IC50 [4] [nM] | IC50 [5] [nM] | Inhibition of decatenation activity (qualitative) [6] | Activity [7] | Activity [8] | Activity [9] | Inhibition (qualitative activity call) [10] | Activity [11] | Activity [12] | Activity [13] [%] | Activity [14] | Activity [15] | Activity [16] | inhibition [17]
COc1cc([C@@H]2c3cc4c(cc3[C@@H](NC(=O)CN3CCN(CCCCCCCCN5CCNCC5)CC3)[C@H]3COC(=O)[C@H]23)OCO4)cc(OC)c1O | Dose-dependent effect | Active | 5.4 | 103 | 556 | Active |  |  |  |  |  |  |  |  |  |  | 
COc1cc([C@@H]2c3cc4c(cc3[C@@H](NC(=O)CN3CCN(CCCCCCCCN5CCN(CC(=O)N[C@@H]6c7cc8c(cc7[C@@H](c7cc(OC)c(O)c(OC)c7)[C@H]7C(=O)OC[C@@H]76)OCO8)CC5)CC3)[C@H]3COC(=O)[C@H]23)OCO4)cc(OC)c1O | Dose-dependent effect | Active | 7.4 | 16 | 115 | Active | tde | Active | Active | Active | Active | Active |  |  |  |  | 
COc1cc([C@@H]2c3cc4c(cc3[C@@H](O[C@@H]3O[C@@H]5CO[C@@H](C)O[C@H]5[C@H](O)[C@H]3O)[C@H]3COC(=O)[C@H]23)OCO4)cc(OC)c1O [ETOPOSIDE] | Dose-dependent effect | Active | 15.4 | 163 | 2500 | Active |  |  |  | Active |  |  | 39 | Active | Active | Active | 
COc1cc([C@@H]2c3cc4c(cc3[C@@H](NC(=O)CN3CCN(CCCCCCCCCCN5CCNCC5)CC3)[C@H]3COC(=O)[C@H]23)OCO4)cc(OC)c1O | Dose-dependent effect | Active | 6 | 26 | 156 | Active | tde | Active |  |  | Active | Active |  |  |  |  | 
COc1cc([C@@H]2c3cc4c(cc3[C@@H](NC(=O)CN3CCN(CCCCCCCCCCCCN5CCN(CC(=O)N[C@@H]6c7cc8c(cc7[C@@H](c7cc(OC)c(O)c(OC)c7)[C@H]7C(=O)OC[C@@H]76)OCO8)CC5)CC3)[C@H]3COC(=O)[C@H]23)OCO4)cc(OC)c1O | Dose-dependent effect |  | 8.2 | 67 | 549 | Active |  |  |  | Active |  |  |  |  |  |  | 
COc1cc([C@@H]2c3cc4c(cc3[C@@H](NC(=O)CN3CCN(CCCN5CCNCC5)CC3)[C@H]3COC(=O)[C@H]23)OCO4)cc(OC)c1O | Dose-dependent effect | Active | 10.5 | 1270 | 13300 |  |  |  |  |  |  |  |  |  |  |  | Active
